Data reported in ChEMBL document CHEMBL1154178, “Puupehanol, a sesquiterpene-dihydroquinone derivative from the marine sponge Hyrtios sp” (Bioorg Med Chem Lett, 2009).
≈ marks a conversion by molar mass, not a printed value. Calls of active or inactive are those of the source. The calls are words filed in the database; no cut-off is given here.

What was measured:
Type in all cases: functional, organism-based
Aspergillus fumigatus [1] = assay: Antifungal activity against Aspergillus fumigatus ATCC 90906 after 48 hrs by two fold serial dilution technique
Candida albicans [2] = assay: Antifungal activity against Candida albicans ATCC 90028 after 48 hrs by two fold serial dilution technique; settings: ATCC 90028, 48 h
Cryptococcus neoformans [3] = assay: Antifungal activity against Cryptococcus neoformans ATCC 90113 after 72 hrs by two fold serial dilution technique; settings: ATCC 90113, 72 h
How it was run: (§1)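 Top concentration in the dilution series was 20 µg/mL.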

Nakaseomyces glabratus [4] = assay: Antifungal activity against Candida glabrata ATCC 90030 after 48 hrs by two fold serial dilution technique; settings: ATCC 90030, 48 h; how it was run: as §1
Pichia kudriavzevii [5] = assay: Antifungal activity against Candida krusei ATCC 6258 after 48 hrs by two fold serial dilution technique; settings: ATCC 6258, 48 h
Candida albicans [6] = assay: Antifungal activity against Candida albicans ATCC 90028 after 48 hrs by two fold serial dilution technique at 20 ug/mL; how it was run: as §1
Pichia kudriavzevii [7] = assay: Antifungal activity against Candida krusei ATCC 6258 after 48 hrs by two fold serial dilution technique at 20 ug/mL; how it was run: as §1
Aspergillus fumigatus [8] = assay: Antifungal activity against Aspergillus fumigatus ATCC 90906 after 48 hrs by two fold serial dilution technique at 20 ug/mL; how it was run: as §1
Nakaseomyces glabratus [9] = assay: Antifungal activity against Candida glabrata ATCC 90030 after 48 hrs by two fold serial dilution technique at 20 ug/mL; how it was run: as §1
Cryptococcus neoformans [10] = assay: Antifungal activity against Cryptococcus neoformans ATCC 90113 after 72 hrs by two fold serial dilution technique at 20 ug/mL; how it was run: as §1

Structure (SMILES)	IC50 (Aspergillus fumigatus [1]; ATCC 90906, 48 h)	IC50 (Candida albicans [2])	IC50 (Cryptococcus neoformans [3])	MFC (Cryptococcus neoformans [3])	MIC (Cryptococcus neoformans [3])	IC50 (Nakaseomyces glabratus [4])	MFC (Nakaseomyces glabratus [4])	MIC (Nakaseomyces glabratus [4])	IC50 (Pichia kudriavzevii [5])	Activity (Candida albicans [6])	Activity (Pichia kudriavzevii [7])	Activity (Aspergillus fumigatus [8])	Activity (Nakaseomyces glabratus [9])	other results
CC1(C)CCC[C@]2(C)[C@H]3C=C4C=C(O)C(=O)C=C4O[C@@]3(C)CC[C@@H]12 [PUUPEHENONE]	5.63 µg/mL (≈ 17.1 µM)	3.02 µg/mL (≈ 9.19 µM)	0.38 µg/mL (≈ 1.16 µM)	1.25 µg/mL (≈ 3.81 µM)	0.63 µg/mL (≈ 1.92 µM)	2.67 µg/mL (≈ 8.13 µM)	10 µg/mL (≈ 30.4 µM)	10 µg/mL (≈ 30.4 µM)	1.49 µg/mL (≈ 4.54 µM)					MFC (Aspergillus fumigatus [1]): inactive; MIC (Aspergillus fumigatus [1]; ATCC 90906, 48 h): 10 µg/mL (≈ 30.4 µM); MFC (Candida albicans [2]): 10 µg/mL (≈ 30.4 µM); MIC (Candida albicans [2]): 10 µg/mL (≈ 30.4 µM); MFC (Pichia kudriavzevii [5]): 2.5 µg/mL (≈ 7.61 µM); MIC (Pichia kudriavzevii [5]): 2.5 µg/mL (≈ 7.61 µM)
CC1(C)CCC[C@]2(C)[C@H]3C=C4C(=CC(=O)C(O)=C4Cl)O[C@@]3(C)CC[C@@H]12 [CHLOROPUUPEHENONE]			5.73 µg/mL (≈ 15.8 µM)	20 µg/mL (≈ 55.1 µM)	10 µg/mL (≈ 27.6 µM)					inactive	inactive	inactive	inactive	
CC1(C)CCC[C@]2(C)[C@H]3C=C4C(=CC(=O)[C@H](O)[C@@H]4O)O[C@@]3(C)CC[C@@H]12										inactive	inactive	inactive	inactive	Activity (Cryptococcus neoformans [10]): inactive
C[C@@H]1[C@H](O)[C@@H](C)/C=C/C=C/C=C/C=C/C=C/C=C/C=C/[C@H](O[C@@H]2O[C@H](C)[C@@H](O)[C@H](N)[C@@H]2O)C[C@@H]2O[C@](O)(C[C@@H](O)C[C@@H](O)[C@H](O)CC[C@@H](O)C[C@@H](O)CC(=O)O[C@H]1C)C[C@H](O)[C@H]2C(=O)O [AMPHOTERICIN B]	1.02 µg/mL (≈ 1.1 µM)	0.26 µg/mL (≈ 0.281 µM)	0.34 µg/mL (≈ 0.368 µM)	0.63 µg/mL (≈ 0.682 µM)	0.63 µg/mL (≈ 0.682 µM)	0.29 µg/mL (≈ 0.314 µM)	0.63 µg/mL (≈ 0.682 µM)	0.63 µg/mL (≈ 0.682 µM)	0.699 µg/mL (≈ 0.756 µM)					MFC (Aspergillus fumigatus [1]; ATCC 90906, 48 h): 5 µg/mL (≈ 5.41 µM)
